ChEMBL document CHEMBL4000155, “Synthesis and Antileukemic Activities of Piperlongumine and HDAC Inhibitor Hybrids against Acute Myeloid Leukemia Cells” (J Med Chem, 2016)
Activity calls are given as the source filed them. The rule behind the calls is not given here.

How the values were obtained:
MOLM-13 [1] = assay: Antiproliferative activity against human MOLM13 cells harboring wild type p53/FLT3-ITD mutant after 72 hrs in presence of SAHA by MTT assay; assay type: functional, cell-based; details: MOLM-13, 72 h
Method in brief: (§1)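 AML cell lines grown in RPMI 1640 with 10% FBS (20% for MOLM-13), 2 mM L-glutamine and penicillin/streptomycin at 37 °C, 5% CO2. Ara-C-resistant HL-60 and CMK sublines came from stepwise cytarabine selection and were kept in 600 nM or 300 nM cytarabine respectively. Cells were treated 72 h. MTT 0.05 mg/mL, 3 h at 37 °C, DMSO solubilization, absorbance at 570 nm. IC50 given ± SEM.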

U-937 [2] = assay: Induction of apoptosis in p53 null human U937 cells at 2 uM preincubated with NAC for 3 hrs followed by compound addition measured after 24 hrs in presence of SAHA by annexin V-FITC/PI staining based flow cytometry; assay type: functional, cell-based
Method in brief: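 U937 cells preincubated 3 h with 3 mM NAC or vehicle and washed with PBS to remove excess NAC. Then drug alone or with SAHA for 24 h. Apoptosis scored as % Annexin V+ by Annexin V-FITC/PI flow cytometry; vehicle DMSO < 0.1% v/v.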

U-937 [3] = assay: Cytotoxicity against p53 null human U937 cells assessed as decrease in cell viability at 0.5 to 5 uM after 24 hrs in presence of SAHA by MTT assay; assay type: functional, cell-based
Method in brief: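 MCF-10A (DMEM/F12, 5% horse serum, hydrocortisone, cholera toxin, insulin, EGF) and U937 (RPMI 1640, 10% FBS) were exposed to 0.5–5 μM, alone or PL+SAHA 1:1, for 24 h. MTT 0.05 mg/mL, 3 h at 37 °C, DMSO solubilization, A570. Viability given as mean ± SD of four to six independent experiments. DMSO <0.1% vehicle control.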

[4] = Antiproliferative activity against human CMY cells after 72 hrs in presence of SAHA by MTT assay; assay type: functional, cell-based; method in brief: as §1
U-937 [5] = assay: Induction of apoptosis in p53 null human U937 cells assessed as caspase 3 cleavage at 2 uM after 24 hrs in presence of SAHA by Western blot analysis; assay type: functional, cell-based
Method in brief: (§2)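 U937 cells exposed for 24 h. Lysates with protease/phosphatase inhibitors were separated by SDS-PAGE, transferred to PVDF and probed for PARP and cleaved caspase-3, with β-actin as loading control.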

U-937 [6] = assay: Induction of apoptosis in p53 null human U937 cells at 2 uM after 24 hrs in presence of SAHA by annexin V-FITC/PI staining based flow cytometry; assay type: functional
Method in brief: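 Human U937 AML cells (p53 null) in RPMI 1640 with 10% FBS, 2 mM L-glutamine, penicillin/streptomycin, 37 °C, 5% CO2. Exposed 24 h to compound alone or with SAHA; vehicle DMSO < 0.1% v/v. Annexin V-FITC/PI staining and flow cytometry, reported as % Annexin V+ cells. Three independent experiments in triplicate; one representative shown. EC50 taken as concentration giving 50% Annexin V+ cells versus vehicle.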

MOLM-13 [7] = assay: Induction of apoptosis in human MOLM13 cells harboring wild type p53/FLT3-ITD mutant at 4 uM after 24 hrs in presence of SAHA by annexin V-FITC/PI staining based flow cytometry; assay type: functional
Method in brief: (§3)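 Cells treated 24 h, single agents or SAHA+PL at 1:1 (each drug at the stated concentration). Annexin V-FITC/PI kit staining, then flow cytometry, reported as % Annexin V+ cells. Three independent experiments in triplicate, with data from one representative experiment. DMSO <0.1% vehicle control.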

CMK = assay: Antiproliferative activity against Ara-C resistant human CMK cells after 72 hrs in presence of SAHA by MTT assay; assay type: functional, cell-based; method in brief: as §1
U-937 [8] = assay: Effect on SAHA-induced DNA damage in p53 null human U937 cells assessed as decrease in CHK1 expression level by measuring ratio of CHK1 to beta-actin level at 2 uM after 24 hrs by Western blot analysis relative to control; assay type: functional
Method in brief: (§4)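 U937 cells treated 24 h, alone or PL+SAHA. Whole-cell lysates (protease/phosphatase inhibitors) immunoblotted for γH2AX, CHK1, RAD51, Bim and XIAP. Band densitometry normalised to β-actin, then expressed as fold change relative to the untreated control.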

U-937 [9] = assay: Effect on SAHA-induced apoptosis in p53 null human U937 cells assessed as decrease in XIAP expression level by measuring ratio of XIAP to beta-actin level at 2 uM after 24 hrs by Western blot analysis relative to control; assay type: functional; method in brief: as §4
MOLM-13 [10] = assay: Induction of cell death in human MOLM13 cells harboring wild type p53/FLT3-ITD mutant assessed as combination index at 1 to 4 uM after 24 hrs in presence of SAHA by annexin V-FITC/PI staining based flow cytometry; assay type: functional
Method in brief: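 Cells given SAHA and PL alone or together at 1:1 ratio for 24 h, then Annexin V-FITC/PI staining and flow cytometry. Combination index computed from the % Annexin V+ data; CI < 1 synergistic, = 1 additive, > 1 antagonistic. Triplicates, three independent experiments.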

MOLM-13 [11] = assay: Induction of apoptosis in human MOLM13 cells harboring wild type p53/FLT3-ITD mutant at 1 uM after 24 hrs in presence of SAHA by annexin V-FITC/PI staining based flow cytometry; assay type: functional; method in brief: as §3
[12] = Antiproliferative activity against human CMS cells after 72 hrs in presence of SAHA by MTT assay; assay type: functional, cell-based; method in brief: as §1
U-937 [13] = assay: Induction of apoptosis in p53 null human U937 cells at 4 uM after 24 hrs in presence of SAHA by annexin V-FITC/PI staining based flow cytometry; assay type: functional
MOLM-13 [14] = assay: Induction of apoptosis in human MOLM13 cells harboring wild type p53/FLT3-ITD mutant at 4 uM after 24 hrs by annexin V-FITC/PI staining based flow cytometry; assay type: functional; method in brief: as §3
U-937 [15] = assay: Induction of apoptosis in p53 null human U937 cells at 0.25 uM after 24 hrs by annexin V-FITC/PI staining based flow cytometry; assay type: functional; method in brief: as §3
[16] = Chemical stability of the compound in pH 7.4 phosphate buffer at 50 uM incubated up to 4 hrs in absence of GSH by HPLC analysis; assay type: physicochemical; details: pH 7.4, 4 h
Method in brief: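 Compound at 50 μM incubated with or without 5 mM GSH in phosphate buffer pH 7.4 at 37 °C for up to 4 h. Mixtures analysed by HPLC with water/0.1% formic acid/10% methanol versus 0.1% formic acid in acetonitrile, 0.5 mL/min, 10–80% B gradient over 18 min.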

U-937 [17] = assay: Induction of apoptosis in p53 null human U937 cells assessed as PARP-1 cleavage after 24 hrs by Western blot analysis; assay type: functional, cell-based; method in brief: as §2
MOLM-13 [18] = assay: Induction of cell death in human MOLM13 cells harboring wild type p53/FLT3-ITD mutant after 24 hrs by annexin V-FITC/PI staining based flow cytometry; assay type: functional
Method in brief: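 MOLM-13 (p53 wt, FLT3-ITD) kept in RPMI 1640 with 20% FBS, 2 mM L-glutamine, penicillin/streptomycin, 37 °C, 5% CO2. Treated 24 h; vehicle DMSO < 0.1% v/v. Annexin V-FITC/PI flow cytometry, % Annexin V+ cells. Three independent experiments in triplicate; one representative shown. EC50 is the concentration giving 50% Annexin V+ cells relative to vehicle.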

IC50 (MOLM-13 [1]) | Stability [16] | SMILES | Activity (U-937 [2]) | Activity (U-937 [3]) | IC50 [4] | Activity (U-937 [5]) | Activity (U-937 [6]) | Activity (MOLM-13 [7]) | IC50 (CMK) | Ratio (U-937 [8]) | Ratio (U-937 [9]) | CI (MOLM-13 [10]) | Activity (MOLM-13 [11]) | IC50 [12] | Activity (U-937 [13]) | Activity (MOLM-13 [14]) | Activity (U-937 [15]) | Activity (U-937 [17]) | Activity (MOLM-13 [18])
934 nM |  | COc1cc(/C=C/C(=O)N2CCC=CC2=O)cc(OC)c1OC [PIPLARTINE] | inactive | Active | 442 nM | Active | 62.5% | 77.5% | 422 nM | 0.8 | 0.6 | <=1.1 | 8% | 1040 nM | 81.1% |  |  |  | 
 | Stable | COc1cc(/C=C/C(=O)N2CCC=CC2=O)cc(OC)c1OCCCCCCC(=O)NO |  |  |  |  |  |  |  |  |  |  |  |  |  | 80.3% | inactive | Dose-dependent effect | Dose-dependent effect
